How the values were obtained:
Rattus norvegicus [1] = species: Rattus norvegicus; assay: Antiestrogenic potency was measured by inhibition of estrus in ovariectomized rats treated with 17-beta-estradiol at a dose of 5 mg; assay type: functional
Summary of the method: (§1)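 Ovariectomized rats were given 17β-estradiol together with the test compound. Vaginal smears were taken 32 h later; rats with cornified epithelial cells in the smear were scored as in estrus. The 32 h time point was chosen from smears taken at 0, 8, 24, 32, 48, 56 and 72 h. Read-out: percentage of rats in estrus, and its inhibition.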

Rattus norvegicus [2] = species: Rattus norvegicus; assay: Affinity constant was measured by inhibition of estrus in ovariectomized rats treated with 17-beta-estradiol at a dose of 5 mg; assay type: functional, organism-based
Rattus norvegicus [3] = species: Rattus norvegicus; assay: Antiestrogenic potency was measured by inhibition of estrus in ovariectomized rats treated with 17-beta-estradiol at a dose of 0.5 mg; assay type: functional; summary of the method: as §1
Rattus norvegicus [4] = species: Rattus norvegicus; assay: Affinity constant was measured by inhibition of estrus in ovariectomized rats treated with 17-beta-estradiol; assay type: functional, organism-based

| SMILES | Inhibition (Rattus norvegicus [1]) [%] | Ka (Rattus norvegicus [2]) [M⁻¹] | Inhibition (Rattus norvegicus [3]) [%] | Ka (Rattus norvegicus [4]) [M⁻¹] |
| --- | --- | --- | --- | --- |
| CC(=O)Oc1ccc2c(ccc3c(C)c4cc(OC(C)=O)ccc4c(C)c32)c1 | 67 | – | – | – |
| Cc1c2ccc(O)cc2cc2ccc3cc(O)ccc3c12 | 44 | 4.3e+07 | – | – |
| Oc1ccc2cc3c(ccc4cc(O)ccc43)cc2c1 | 12 | 3e+07 | – | – |
| COc1ccc2c(c1)CCC(c1ccccc1)=C2c1ccc(OCCN2CCCC2)cc1 [NAFOXIDINE] | – | – | 44 | – |
| C[C@]12CC[C@@H]3c4ccc(O)cc4CC[C@H]3[C@@H]1C[C@@H](O)[C@@H]2O | – | – | – | 7e+09 |
| Cc1c2cc(O)ccc2cc2c1ccc1cc(O)ccc12 | 22 | 1.8e+09 | – | – |
| Cc1c2cc(O)ccc2c(C)c2c1ccc1cc(O)ccc12 | 74 | 1.7e+08 | 44 | – |

Reference: ChEMBL document CHEMBL1122026, “Antiestrogenic properties of substituted benz[a]anthracene-3,9-diols” (1982)
